UCH37 inh – inhibitors of human UCH37 deubiquitinase, primary screen, biochemical, Ub-AMC cleavage, fluorescence; Ubiquitin carboxyl-terminal hydrolase isozyme L5 (Homo sapiens), Q9Y5K5; purified proteasome/UCH37; inhibition, % (test concentration not listed); 330,000 compounds, 0.33% hits; AID 588478, 2011;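 active = mean inhibition over replicate wells above about 20%, limit read from the data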;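 also: 0% = compound-free wells with enzyme and 100% = wells lacking proteasome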
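Reagent: Ub-AMC substrate; assay system: Proteasome-associated human UCH37 deubiquitinase; controls: no-proteasome and no-compound wells; read-out: % inhibition of Ub-AMC cleavage fluorescence; timing: 30 min preincubation with enzyme, 25 min cleavage at room temperature; signal: AMC fluorescence from Ub-AMC cleavage, excitation 355 nm, emission 460 nm; buffer or medium: Tris-HCl pH 7.4 plus ovalbumin, ATP-MgCl2, DTT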
Casp6 inh – human caspase-6 inhibitors, primary screen, biochemical, VEID-R110 fluorescence, single point, set 2; purified caspase-6, Z-VEID-R110 cleavage fluorescence; AID 686996, 2013; P55212; 350,000 compounds, 0.53% hits; inhibition, % at 12.5 µM;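 active = mean inhibition across replicates at least about 35%, with every replicate also reaching that limit, limit read from the data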;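 also: 0% = median of neutral control wells and 100% = no fluorescence left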
FGF22 binding-1 – binders of human FGF22 protein, primary screen, FGF22 synaptogenesis inhibitor project, biophysical, thermal shift, single point | Fibroblast growth factor 22 (Homo sapiens), Q9HCT0 | 340,000 compounds, 1.5% hits | activity (Tm shift, normalised), % at 9.99 µM | AID 651658, 2012 | recombinant FGF22 thermal shift, SYPRO orange fluorescence; percent of sucrose octasulfate shift, DMSO zero;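 active = mean Tm shift, scaled 0 neutral to 100 positive control, at about 1.3% or above, every replicate too, limit read from the data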
Target sequence (Q9HCT0 whole entry, looked up): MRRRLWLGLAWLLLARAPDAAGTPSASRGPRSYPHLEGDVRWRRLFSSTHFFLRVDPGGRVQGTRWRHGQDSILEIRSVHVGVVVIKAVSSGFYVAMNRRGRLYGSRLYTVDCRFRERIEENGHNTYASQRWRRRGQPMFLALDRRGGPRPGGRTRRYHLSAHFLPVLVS
NSD2 HMT inh – NSD2 histone methyltransferase inhibitors, primary screen, biochemical, AlphaScreen, single concentration, set 2 | 310,000 compounds, 0.54% hits | NSD2 peptide methylation, 120 min | Histone-lysine N-methyltransferase NSD2 (Homo sapiens), O96028 | inhibition, % at 12.5 µM; in the data active = inhibition above about 50%
SIRT5 block – SIRT5 desuccinylase inhibitors, primary screen, biochemical, fluorescence imaging, single point, set 5 | NAD-dependent protein deacylase sirtuin-5, mitochondrial (Homo sapiens), Q9NXA8 | Purified SirT5, succinyl-peptide AMC, trypsin-coupled fluorescence | inhibition, % at 15 µM | 330,000 compounds, 1.1% hits | AID 652115, 2013; in the data active = inhibition above about 15%
Target sequence (Q9NXA8 whole entry, looked up): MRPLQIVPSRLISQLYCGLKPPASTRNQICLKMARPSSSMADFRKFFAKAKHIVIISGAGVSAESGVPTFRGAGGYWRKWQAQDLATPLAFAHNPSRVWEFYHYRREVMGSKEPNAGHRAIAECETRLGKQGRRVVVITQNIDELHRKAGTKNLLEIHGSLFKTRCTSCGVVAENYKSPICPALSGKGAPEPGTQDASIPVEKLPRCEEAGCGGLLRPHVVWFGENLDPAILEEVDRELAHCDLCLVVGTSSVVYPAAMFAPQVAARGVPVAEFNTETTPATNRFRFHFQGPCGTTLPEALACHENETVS
FGF22 binding-2 – binders of human FGF22 protein, dose response, FGF22 synaptogenesis inhibitor project, biophysical, thermal shift, cherry-pick retest. shares compounds with FGF22 binding-1. recombinant FGF22 thermal shift, SYPRO orange fluorescence. thermal shift activity, °C (ΔTm) at 38 µM. 1,000 compounds, 2% hits. AID 720646, 2013;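 active = fitted rise in melting shift crosses a set limit at or below the top valid dose tested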
SYPRO no-protein – compound-only thermal shift signal without protein, dose response, artefact control for FGF22 binder project, biochemical, cherry-picked samples, RT-PCR instrument; shares compounds with FGF22 binding-1; AID 743019, 2013; AC50, µM (series often up to 38 µM); 1,000 compounds, 2% hits; compound-only SYPRO orange thermal shift counter-screen, no protein;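 active = rising signal whose fitted curve reaches the 0.54 level within the top valid dose, showing a melting point, actives reach about 13 µM in these data; inactive = the rest, including activity in the opposite direction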; also: value is where the raw curve crosses a fixed level and not half-maximal
An asterisk follows results filed as active; i = inactive; / = no result shown; [ ] = remark or other dose. Compounds with a hit are over-represented: about 2.6% of the library has one in this group of screens.

SMILES	UCH37 inh	Casp6 inh	FGF22 binding-1	NSD2 HMT inh	SIRT5 block	FGF22 binding-2	SYPRO no-protein
O=C(N[C@@H]1CC[C@H](CC(=O)N2CCN(c3ccccc3)CC2)O[C@@H]1CO)c1ccccc1	/	-4	1.9*	/	1	-0.057[42 µM]	i
C[C@H](CO)N1C[C@H](C)[C@@H](CN(C)C(=O)C2CCCCC2)OCCCC[C@H](C)Oc2ccc(NC(=O)C3CCCCC3)cc2C1=O	/	-4	0	/	6	/	/
CCNC(=O)C1(C)CCN(Cc2ccc(OC(F)(F)F)cc2)C1 (stereo not given)	/	0	1.4*	-3	0	-0.008	i
CC(=O)Nc1cc(-c2ccccc2Cl)cn2c(-c3ccc(S(C)(=O)=O)cc3)cnc12	/	3	1.7*	-1	-5	-0.006	i
CC(C)CC#Cc1cnc2c(c1)C(=O)N([C@@H](C)CO)C[C@@H](C)[C@@H](CN(C)S(=O)(=O)c1cn(C)cn1)O2	/	-4	0	/	-10	/	/
COC(=O)c1cc(F)c(-n2cncn2)c(F)c1	2	1	1	-1	-2	/	/
O=C(Cc1ccccc1)N1CC(=O)N2[C@@H](CO)[C@H](c3ccc(Br)cc3)[C@@H]2C1	/	1	/	/	0	/	/
O=C(Nc1ccc(O)cc1)c1cccc(Oc2ccc([N+](=O)[O-])cc2)c1	1	2	3.1*	5	-2	0.16	i
c1ccc2c(c1)CCCN2c1nc(N2CCOCC2)nc(N2CCOCC2)n1	1	-2	0	-3	-5	/	/
CCN1C(=O)C(CC(=O)Nc2ccc(OC)cc2)N(CCc2ccc(OC)cc2)C1=S (stereo not given)	1	10	1.6*	-8	-4	0.12	i
OC[C@H]1[C@@H](c2ccc(-c3cccnc3)cc2)[C@@H]2CN(Cc3ccccn3)CCCCN12	/	5	1.5*	/	-2	0.023	i
CCC(=O)N1[C@H](C(=O)Nc2nccs2)[C@@H](CO)[C@@H]2Cn3c(ccc(C4=CCCCC4)c3=O)[C@@H]21	/	/	0	/	-7	/	/
N#C[C@H]1[C@H](c2ccc(C3=CCCC3)cc2)[C@H](CO)N1c1nc(-c2ccccc2)cs1	/	4	0	/	0	/	/
CC(C)C[C@@]12C(=O)N(c3cccc(Cl)c3)C(=O)N1[C@H](c1ccc(F)cc1)[C@@H]1C(=O)N(C3CCCCC3)C(=O)[C@@H]12	3	-2	0	/	/	/	/
O=[N+]([O-])c1ccccc1NN=Cc1c[nH]c2ccccc12	3	/	/	/	/	/	/
C[C@@H]1CN([C@@H](C)CO)C(=O)c2cc(NS(C)(=O)=O)ccc2O[C@@H]1CN(C)Cc1ccc2c(c1)OCO2	/	-3	1.9*	/	-1	-0.12	i
CC(C)C#Cc1ccc([C@@H]2[C@@H](CO)N3C(=O)CN(C(=O)C4CCCCC4)C[C@@H]23)cc1	/	6	1.3*	/	2	0.22	i
COc1cccc(S(=O)(=O)N[C@@H]2C=C[C@@H](CC(=O)NC3CCC3)O[C@@H]2CO)c1	/	0	0	/	-6	/	/
CCCNC(=O)N1[C@@H]2CN(C(=O)c3ccccc3)c3ccccc3[C@@H]2[C@@H]1CO	/	/	1.8*	/	/	0.23[42 µM]	i
COc1ccc(S(=O)(=O)Nc2cc3c4c(c2)CCN4C(=O)CC3)cc1OC	1	0	12*	-2	-8	-0.008	i
O=C(CNc1ccccc1)NN=Cc1c(O)ccc2ccccc12	3	/	/	/	/	/	/
C[C@@H]1CN([C@H](C)CO)C(=O)c2cc(NC(=O)Cc3ccccc3)ccc2O[C@H]1CN(C)Cc1ccc(C(=O)O)cc1	/	0	0	/	-3	/	/
CC=Cc1ccc2n(c1=O)C[C@@H]1[C@@H](CO)[C@H](C(=O)NCC3CC3)N(Cc3ccccc3)[C@H]21 (mixture of isomers)	/	2	0	/	1	/	/
COc1ccc(CN(C)C[C@@H]2Oc3ccc(NC(=O)Cc4ccccc4)cc3CC(=O)N([C@H](C)CO)C[C@@H]2C)cc1	/	0	0	/	1	/	/
O=C(C[C@H]1CC[C@H]2[C@@H](COC[C@@H](O)CN2C(=O)Nc2cc(Cl)cc(Cl)c2)O1)NCC1CC1	/	-6	0	/	2	/	/
SMILES	UCH37 inh	Casp6 inh	FGF22 binding-1	NSD2 HMT inh	SIRT5 block	FGF22 binding-2	SYPRO no-protein
OC[C@@H]1[C@@H](c2ccc(-c3cccnc3)cc2)[C@@H]2CN(Cc3ccccn3)CCCCN12	/	-1	1.5*	/	-2	0.022	i
O=C(c1ccccn1)N1CC2(C1)[C@@H](c1ccccc1)[C@H](CO)N2Cc1ccc(Cl)cc1	/	1	0	/	2	/	/
CCCNC(=O)C[C@@H]1CC[C@H]2[C@@H](COc3ccc(NC(=O)c4cccc(C(F)(F)F)c4)cc3C(=O)N2C)O1	/	1	0	/	-5	/	/
O=C(N[C@@H]1CC[C@H](CCn2cc(Cc3ccccc3)nn2)O[C@@H]1CO)c1ccccn1	/	0	0	/	2	/	/
CCNC(=O)C[C@@H]1CC[C@H]2[C@H](COc3ccc(NS(C)(=O)=O)cc3C(=O)N2C)O1	/	3	0	/	-5	/	/
CC(C)c1c(C(=O)NN=Cc2c[nH]c3ccccc23)nnn1-c1nonc1N	-7	/	/	/	/	/	/
O=C1C2C(C(=O)N1CCc1ccccc1)C1C=CC2C12CC2 (stereo not given)	2	-2	2.5*	-2	1	0.13	i
Clc1cc(Br)ccc1OCCOCCN1CCCC1	2	-10	0	2	-4	/	/
O=C(N/N=C/c1c[nH]c2ccc(Br)cc12)c1ccc2c(c1)OCO2	/	8	2.5*	-2	1	0.077	i

Screening data (PubChem)
